# Published values gathered from unrelated publications.
# Each line is one published result; the experiments were not run side by side.
# Organism: Klebsiella pneumoniae
# Effect on: microbial growth
SMILES,technique,strain,time,MIC
C/C(=C\C(=O)OCCCCCCCCC(=O)O)C[C@@H]1OC[C@H](C[C@@H]2O[C@H]2[C@@H](C)[C@H](C)O)[C@@H](O)[C@H]1O,broth dilution,ATCC700603,,160 µM
CN(C)[C@@H]1C(O)=C(C(N)=O)C(=O)[C@@]2(O)C(O)=C3C(=O)c4c(cc5ccc(CN6CC(F)(F)C6)cc5c4O)C[C@H]3C[C@@H]12,broth dilution,ATCC13883,,32 µg/mL
O=C(O)c1cn(C2CC2)c2cc(N3CCNCC3)c(F)cc2c1=O,,DSM30104,,≤ 0.03 µg/mL
O=C1NN=C(N=Cc2ccc(O)c(O)c2)C1=NNn1c(-c2ccccc2)nc2ccccc2c1=O,broth dilution,,24 h,53.5 µM
CO/N=C(\C(=O)N[C@@H]1C(=O)N2C(C(=O)[O-])=C(C[N+]3(C)CCCC3)CS[C@H]12)c1csc(N)n1,broth dilution,ATCC700603,,1.3 µM
CCCCCC/C=C\CCCCCCCCCc1cc(O)cc(O)c1,broth dilution,ATCC10031,,> 64 µg/mL
CCc1c(Cl)c(O)c(Cl)c(O)c1C(=O)O[C@H]1[C@H](O)[C@H](OC)[C@H](OC/C2=C\C=C\C[C@H](O)/C(C)=C/[C@H](CC)[C@@H](O[C@@H]3OC(C)(C)[C@@H](OC(=O)C(C)C)[C@H](O)[C@@H]3O)/C(C)=C/C(C)=C/C[C@@H]([C@@H](C)O)OC2=O)O[C@@H]1C,broth dilution,ATCC700603,,320 µM
CN[C@H](CC(C)C)C(=O)N[C@H]1C(=O)N[C@@H](CC(N)=O)C(=O)N[C@H]2C(=O)N[C@H]3C(=O)N[C@H](C(=O)N[C@H](C(=O)O)c4cc(O)cc(O)c4-c4cc3ccc4O)[C@H](O)c3ccc(c(Cl)c3)Oc3cc2cc(c3O[C@@H]2O[C@H](CO)[C@@H](O)[C@H](O)[C@H]2O[C@H]2C[C@](C)(N)[C@H](O)[C@H](C)O2)Oc2ccc(cc2Cl)[C@H]1O,broth dilution,ATCC43816,,> 128 µM
NC[C@@H]1O[C@H](O[C@H]2[C@@H](O)[C@H](O[C@@H]3[C@@H](O)[C@H](N)C[C@H](N)[C@H]3O[C@H]3O[C@H](CO)[C@@H](O)[C@H](O)[C@H]3N)O[C@@H]2CO)[C@H](N)[C@@H](O)[C@@H]1O,,,,1 µg/mL
Cc1c(CN(C)C(=O)/C=C/c2cnc3c(c2)CC(NC(=O)OC(C)(C)C)C(=O)N3)oc2ccccc12 (centres unmarked),broth dilution,,,> 32 µg/mL
CN(C)[C@@H]1C(O)=C(C(N)=O)C(=O)[C@@]2(O)C(O)=C3C(=O)c4c(cc5ccc(-c6cccnc6)cc5c4O)C[C@H]3C[C@@H]12,broth dilution,ATCC13883,,32 µg/mL
CCCCCCC#Cc1cncc(-c2nnc(SCc3ccc([N+](=O)[O-])o3)n2C)c1,,,,≥ 20 µg/mL
O=C(Nc1ccc(F)c(Cl)c1)c1cc(Cl)ccc1O,broth dilution,BAA1705,,> 64 µg/mL
CCCCCCC#Cc1cncc(-c2nnc(SCc3ccc([N+](=O)[O-])o3)n2C2CC2)c1,,,,≥ 20 µg/mL
CO[C@@H]1[C@@H](OC(N)=O)[C@@H](O)[C@H](Oc2ccc3c(O)c(NC(=O)c4ccc(O)c(CC=C(C)C)c4)c(=O)oc3c2C)OC1(C)C,broth dilution,ATCC700603,,160 µM
CC1=NN(CNc2ccc(Cl)cc2)C(=O)C1=NNn1c(-c2ccccc2)nc2ccccc2c1=O,broth dilution,,24 h,51.5 µM
CC(C)Oc1c(NC(=O)c2ccc(NC(=O)[C@H](CC(N)=O)NC(=O)c3ccc(NC(=O)c4ccc(C#N)cn4)cc3)cc2)ccc(C(=O)Nc2ccc(C(=O)O)cc2)c1O,,DSM30104,,> 64 µg/mL
Cc1c(CN(C)C(=O)/C=C/c2cnc3c(c2)CC(CCN)C(=O)N3)oc2ccccc12.Cl (centres unmarked),broth dilution,BAA1705,,16 µg/mL
CC1(C)S[C@@H]2[C@H](/N=C/N3CCCCCC3)C(=O)N2[C@H]1C(=O)O,broth dilution,ATCC700603,,2.5 µM
CN[C@@H]1[C@@H](O)[C@@H](O[C@@H]2[C@@H](O)[C@H](O[C@H]3OC(CNCCO)=CC[C@H]3N)[C@@H](N)C[C@H]2NC(=O)[C@@H](O)CCN)OC[C@]1(C)O,,,,0.25 to 0.5 µg/mL
CN(Cc1ccc2cc3c(c(O)c2c1)C(=O)C1=C(O)[C@]2(O)C(=O)C(C(N)=O)=C(O)[C@@H](N(C)C)[C@@H]2C[C@@H]1C3)c1ccccc1,broth dilution,ATCC13883,,32 µg/mL
CC(=O)O[C@H]1C[C@@]2(C)[C@@H](C[C@@H](O)[C@H]3[C@@]4(C)CC[C@@H](O)[C@@H](C)[C@@H]4CC[C@@]32C)/C1=C(\CCC=C(C)C)C(=O)O,broth dilution,ATCC700603,,640 µM
NC1CCCCc2c1[nH]c1cc(Cl)c(Cl)cc21 (centres unmarked),broth dilution,ATCC10031,,2 µg/mL
CC1=NN(CNc2ccc(C(=O)O)cc2)C(=O)C1=NNn1c(-c2ccccc2)nc2ccccc2c1=O,broth dilution,,24 h,50.5 µM
O=C1CN(/N=C/c2ccc([N+](=O)[O-])o2)C(=O)N1,broth dilution,ATCC700603,,320 µM
O=C1NN=C(N=Cc2ccccc2)C1=NNn1c(-c2ccccc2)nc2ccccc2c1=O,broth dilution,,24 h,114 µM
CCCCCCC#Cc1cncc(-c2nnc(SCc3ccc(Cl)cc3)n2C2CC2)c1,,,,≥ 20 µg/mL
C[C@H]1COc2c(N3CCN(C)CC3)c(F)cc3c(=O)c(C(=O)O)cn1c23,broth dilution,ATCC700603,,0.16 µM
CC(C)(O/N=C(\C(=O)N[C@@H]1C(=O)N2C(C(=O)[O-])=C(C[n+]3ccccc3)CS[C@H]12)c1csc(N)n1)C(=O)O,broth dilution,ATCC10031,18 h,2 µg/mL
